From ChEMBL document CHEMBL1681787, “Synthesis and anti-HSV-1 activity of new 1,2,3-triazole derivatives” (Bioorg Med Chem, 2011) come the findings set out here.

In data set [1] the test system is Human alphaherpesvirus 1. Nature of the data set: Antiviral activity against Herpes simplex viruses 1 infected in vero cells assessed as inhibition of viral replication at 50 uM after 72 hrs by XTT assay. Particulars: Human alphaherpesvirus 1, Vero. The data set is classed as functional. A digest of the protocol:
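Vero monolayers (10⁴ cells/well) infected with HSV-1 at 100 CCID50/well for 1 h. Inoculum removed, cells washed, medium with 50 µM compound added; acyclovir 50 µM as control. After 72 h XTT/PMS added to measure protection from virus-induced cytopathic effect. Means of triplicate experiments.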

Data set [2] is described as follows: Selectivity index, ratio of CC50 for african green monkey vero cells to IC50 for Herpes simplex viruses 1. The data set is classed as functional. A digest of the protocol:
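Selectivity index computed as CC50 (XTT assay in Vero cells, 72 h) divided by IC50 (plaque number reduction against HSV-1 in Vero cells).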

Data set [3] has as its system Human alphaherpesvirus 1. Nature of the data set: Antiviral activity against 5 MOI Herpes simplex viruses 1 infected in vero cells after 24 hrs by viral plaque number reduction assay. The data set is classed as functional, organism-based. Particulars: Human alphaherpesvirus 1, Vero. A digest of the protocol: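 Vero cells in 6-well plates infected with HSV-1 at MOI 5 for 1 h at 37 °C, then treated with test compounds. After 24 h infected cells lysed, supernatant harvested and titred by plaque assay. IC50 = concentration inhibiting 50% of plaque formation versus untreated controls. Acyclovir positive control. Triplicate independent experiments.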

Data set [4] in a line: Cytotoxicity against african green monkey Vero cells after 72 hrs by XTT assay. Particulars: chlorocebus sabaeus. The data set is classed as cell-based. A digest of the protocol: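 Vero cells (10⁴ cells/well; DMEM, 5% FBS, 37 °C, 5% CO2) exposed to a range of compound concentrations for 72 h. XTT (2.5 mg/mL final) added with PMS 32 µg/mL, 4 h incubation, absorbance read at 492 nm with 620 nm reference. CC50 obtained by linear regression of dose-response curves; acyclovir included.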
Background: Tetrazolium dyes change colour on reduction, which living cells bring about.

As a reminder, the inhibition is the relative decrease from the control value, in per cent. A word on the IC50: it is the concentration that inhibits the measured activity by half. One may read the CC50 as the concentration giving 50% cytotoxicity.

For the compound `Cc1ccc(S(=O)(=O)NNC(=O)c2nnn(Nc3ccc(Br)cc3)c2C)cc1`, the inhibition at 50 µM in data set [1] worked out at 69%.
Regarding `Cc1ccc(S(=O)(=O)NNC(=O)c2nnn(Nc3ccccc3)c2C)cc1`, the inhibition at 50 µM in data set [1] came out at 37%.
Turning to `Cc1ccc(S(=O)(=O)NNC(=O)c2nnn(Nc3ccc(F)cc3)c2C)cc1`, the inhibition at 50 µM in data set [1] amounted to 88%. Also, the “Ratio CC50/IC50” value in data set [2] stood at 974. Besides, the half-maximal inhibitory concentration (IC50) in data set [3] was 1.3 µM. In data set [4], this compound came in with a half-maximal cytotoxic concentration (CC50) at 72 h of 1270 µM.
In the case of `Cc1c(C(=O)NNS(=O)(=O)c2ccccc2)nnn1Nc1ccc(Cl)cc1`, the inhibition at 50 µM in data set [1] came out at 57%.
`Cc1c(C(=O)NNS(=O)(=O)c2ccccc2)nnn1Nc1ccc(Br)cc1`: in data set [1], the inhibition at 50 µM is 31%.
As to `Cc1c(C(=O)NNS(=O)(=O)c2ccccc2)nnn1Nc1ccccc1`, the inhibition at 50 µM in data set [1] came out at 79%. Moreover, the “Ratio CC50/IC50” value in data set [2] stood at 80. For the same compound, 19 µM corresponded to half-maximal inhibition in data set [3] (IC50). This compound also yielded a half-maximal cytotoxic concentration (CC50) at 72 h in data set [4] of 1510 µM.
Consider `COc1ccc(S(=O)(=O)NNC(=O)c2nnn(Nc3ccccc3)c2C)cc1`, for which the inhibition at 50 µM in data set [1] is 54%.
On to `Cc1c(C(=O)NNS(=O)(=O)c2ccccc2)nnn1Nc1cc(Cl)ccc1Cl`, for which the inhibition at 50 µM in data set [1] turned out to be 71%. The “Ratio CC50/IC50” value in data set [2] is recorded as 932. The compound further yielded an IC50 in data set [3] of 1.26 µM. The compound also showed a CC50 at 72 h in data set [4] of 1170 µM.
As to `Nc1nc2c(ncn2COCCO)c(=O)[nH]1` [ACYCLOVIR], the inhibition at 50 µM in data set [1] was determined as 95%. Also, in data set [2], the “Ratio CC50/IC50” value came to 869. In data set [3], this compound showed an IC50 of 0.99 µM. Further, the midpoint of cytotoxicity in data set [4], the CC50 at 72 h, lay at 860 µM.
The like results for `COc1ccc(S(=O)(=O)NNC(=O)c2nnn(Nc3ccc(Br)cc3)c2C)cc1` were, in that order, 77%, 26, 37 µM and 971 µM.
